Measurements of several laboratories.
pIC50: −log10 of the molar value.
Cell line: THP-1

| SMILES | observed | mode | method | time | setting | quantity | value |
| --- | --- | --- | --- | --- | --- | --- | --- |
| COc1ccc(-c2nc(C(=O)Nc3nnc(-c4cc5ccccc5[nH]4)s3)cc3c2[nH]c2ccccc23)cc1 | cell growth or viability | – | MTT | 72 h | – | pIC50 | 5.50 |
| Nc1ncc(-c2cnn(C3CCNCC3)c2)cc1-c1nnc(CC2CC2)o1 | cell growth or viability | – | trypan blue | 72 h | – | pIC50 | 6.79 |
| O=C(O)c1ccc(CN2CCC(CN[C@@H]3C[C@H]3c3ccccc3)CC2)cc1 | cell growth or viability | – | MTS | 6 days | – | pIC50 | < 4.30 |
| CC(C)(C)NCC(O)c1cc(O)cc(O)c1 (centres unmarked) | TNF-α release | inhibitor | – | 17 h | LPS-stimulated | pIC50 | 5.66 |
| O=C(Nc1nnc(-c2cc3ccccc3[nH]2)s1)c1cc2c([nH]c3ccccc32)c(-c2ccccc2)n1 | cell growth or viability | – | MTT | 72 h | – | pIC50 | 5.45 |
| Cc1cnc(-c2ccc(-c3ccc(NC(=O)Nc4c(F)cc(F)cc4F)cc3F)c3c2C(=O)NC3)[nH]1 | cell growth or viability | – | – | – | – | pIC50 | 8.41 |
| CC[C@@H](C)[C@H](N)C(=O)N1Cc2ccccc2C1 | cell growth or viability | – | ATP luminescence | – | – | pIC50 | 5.77 |
| Cc1ccc(S(=O)(=O)/C=C/C#N)cc1 | TNF-α release | inhibitor | – | 17 h | LPS-stimulated | pIC50 | 5.91 |
| O=[N+]([O-])c1c[nH]nc1-c1nc(-c2ccc3oc4ccccc4c3c2)no1 | cell growth or viability | – | LDH | 24 h | – | IC50 | 9.8 µg/mL |
| CC(CCc1ccc(O)cc1)NCCc1ccc(O)c(O)c1 (centres unmarked) | TNF-α release | inhibitor | – | 17 h | LPS-stimulated | pIC50 | 6.29 |
| COc1cc(-c2nc(C(=O)Nc3nnc(-c4cc5ccccc5n4C)s3)cc3c2[nH]c2ccccc23)cc(OC)c1OC | cell growth or viability | – | MTT | 72 h | – | pIC50 | 5.06 |
| CC(C)[C@H](N)C(=O)N1CCC[C@H]1B(O)O | cell growth or viability | – | ATP luminescence | 48 h | – | pIC50 | 6.69 |
| COc1ccc(-c2nc(C(=O)Nc3nnc(-c4cc5ccccc5n4C)s3)cc3c2[nH]c2ccccc23)cc1 | cell growth or viability | – | MTT | 72 h | – | pIC50 | 4.84 |
| O=C(/C=C/C=C/c1ccc2c(c1)OCO2)N1CCCCC1 | cell growth or viability | – | MTT | 48 h | – | IC50 | > 50 µg/mL |
| CCC(NC(C)C)C(O)c1ccc(O)c(O)c1 (centres unmarked) | TNF-α release | inhibitor | – | 17 h | LPS-stimulated | pIC50 | 5.68 |
| CCn1c(-c2nnc(NC(=O)c3cc4c([nH]c5ccccc54)c(-c4ccc(C)cc4)n3)s2)cc2ccccc21 | cell growth or viability | – | MTT | 72 h | – | pIC50 | 4.41 |
| CC(C)(C)c1ccc(S(=O)(=O)/C=C/C#N)cc1 | TNF-α release | inhibitor | – | 17 h | LPS-stimulated | pIC50 | 6.13 |
| COc1cc(/C=C/C(=O)CC(=O)/C=C/c2ccc(O)c(OC)c2)ccc1O | cell growth or viability | – | MTT | 48 h | – | IC50 | 24 µg/mL |
| NCCc1c[nH]cn1 | TNF-α release | inhibitor | ELISA | 17 h | LPS-stimulated | pIC50 | 6.15 |
| COc1cccc2c1C(=O)c1c(O)c3c(c(O)c1C2=O)C[C@@](O)(C(=O)CO)C[C@@H]3O[C@H]1C[C@H](N)[C@H](O)[C@H](C)O1 | cell growth or viability | – | MTT | 72 h | – | pIC50 | 5.49 |
